Converted amounts (≈) assume the structure as drawn.
Tests used:
[1] = biological target: T1, Corticotropin-releasing factor receptor 1 (Rattus norvegicus, UniProt P35353); assay: Displacement of [125I]Tyr-o-CRF from CRF1 receptor in rat frontal cortex homogenate by binding titration assay; format: tissue-based
T1 sequence (P35353 whole entry): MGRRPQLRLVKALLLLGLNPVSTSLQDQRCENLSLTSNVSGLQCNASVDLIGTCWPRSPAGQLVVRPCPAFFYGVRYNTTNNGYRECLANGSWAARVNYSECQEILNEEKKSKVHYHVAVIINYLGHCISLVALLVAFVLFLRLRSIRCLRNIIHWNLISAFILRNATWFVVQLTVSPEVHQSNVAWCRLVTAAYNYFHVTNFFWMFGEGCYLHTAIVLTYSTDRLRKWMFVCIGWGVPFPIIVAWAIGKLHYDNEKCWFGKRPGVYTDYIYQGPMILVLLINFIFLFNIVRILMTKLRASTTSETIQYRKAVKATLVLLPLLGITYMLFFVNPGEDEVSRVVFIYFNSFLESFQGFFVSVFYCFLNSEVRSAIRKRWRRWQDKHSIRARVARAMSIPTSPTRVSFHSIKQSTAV

[2] = Metabolic stability in human liver microsomes assessed as compound remaining at 3 uM after 10 mins by HPLC/UV/MS analysis; format: ADME, Microsome; conditions: read-out: Stability
[3] = Metabolic stability in rat liver microsomes assessed as compound remaining at 3 uM after 10 mins by HPLC/UV/MS analysis; format: ADME, Microsome; conditions: read-out: Stability
Outline: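 Pooled human or rat liver microsomes (1 mg/mL protein) with 3 μM compound and 1.3 mM NADPH in 100 mM sodium phosphate pH 7.4 at 37 °C; final 0.015% DMSO, 0.985% acetonitrile; stopped at 0 and 10 min, percent remaining by LC/MS/MS.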

[4] = Clearance in Sprague-Dawley rat at 2 mg/kg, iv after 0.17 to 24 hrs by LC/MS/MS analysis; format: ADME, organism-based; set-up: dose 2 mg/kg, route intravenous; conditions: in vivo
[5] = Volume of distribution at steady state in Sprague-Dawley rat at 2 mg/kg, iv after 0.17 to 24 hrs by LC/MS/MS analysis; format: ADME, organism-based; set-up: dose 2 mg/kg, route intravenous; conditions: in vivo, read-out: Vdss
Outline: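 Sprague–Dawley rats (n = 3) dosed 2 mg/kg iv in PEG:ethanol 90:10 (v/v) at 1 mL/kg. Plasma stored at –20 °C and quantified by LC/MS/MS after acetonitrile precipitation with internal standard.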

[6] = Half life in Sprague-Dawley rat at 2 mg/kg, iv by LC/MS/MS analysis; format: ADME, organism-based; set-up: dose 2 mg/kg, route intravenous; conditions: in vivo
[7] = AUC in Sprague-Dawley rat at 10 mg/kg, po dosed as aqueous suspension of 1% polysorbate 80 in 0.5% methylcellulose after 0.25 to 24 hrs by LC/MS/MS analysis; format: ADME, organism-based; set-up: time upper 24 hr, time lower 0.25 hr, dose 10 mg/kg, route oral; conditions: in vivo
[8] = Cmax in Sprague-Dawley rat at 10 mg/kg, po dosed as aqueous suspension of 1% polysorbate 80 in 0.5% methylcellulose after 2 to 4 hrs by LC/MS/MS analysis; format: ADME, organism-based; set-up: dose 10 mg/kg, route oral; conditions: in vivo
[9] = Oral bioavailability in Sprague-Dawley rat at 10 mg/kg dosed as aqueous suspension of 1% polysorbate 80 in 0.5% methylcellulose after 0.25 to 24 hrs by LC/MS/MS analysis; format: ADME, organism-based; conditions: in vivo
[10] = AUC in Sprague-Dawley rat at 10 mg/kg, po dosed as aqueous suspension of Labrafil M 1944CS/DMAC/polysorbate 80, 85:10:5 (v/v) after 0.25 to 24 hrs by LC/MS/MS analysis; format: ADME, organism-based; set-up: time 0.25-24 hr, dose 10 mg/kg, route oral; conditions: plasma
[11] = Cmax in Sprague-Dawley rat at 10 mg/kg, po dosed as aqueous suspension of Labrafil M 1944CS/DMAC/polysorbate 80, 85:10:5 (v/v) after 2 to 4 hrs by LC/MS/MS analysis; format: ADME, organism-based; set-up: dose 10 mg/kg, route oral; conditions: in vivo
[12] = Oral bioavailability in Sprague-Dawley rat at 10 mg/kg dosed as aqueous suspension of Labrafil M 1944CS/DMAC/polysorbate 80, 85:10:5 (v/v) after 0.25 to 24 hrs by LC/MS/MS analysis; format: ADME, organism-based; conditions: in vivo
[13] = Octanol-water partition coefficient, log D at pH 7.4; format: physicochemical
Outline: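 Partitioning between octanol and water at pH 7.4.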

[14] = Aqueous solubility at pH 6.5; format: physicochemical
[15] = Aqueous solubility at pH 1; format: physicochemical
[16] = Dissociation constant, pKa by spectrophotometric titration method; format: physicochemical
Outline: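 Spectrophotometric titration over pH 2–11 in varying acetonitrile/water mixtures, extrapolated to 0% cosolvent.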

[17] = Fraction unbound in human serum after 3 to 7 hrs by equilibrium dialysis; format: ADME, cell-free
Outline: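 Human serum spiked with compound, equilibrium-dialysed against isotonic phosphate buffer for 3 or 7 h (depending on system) at 37 °C; both sides measured by LC/MS/MS, unbound fraction as buffer/serum concentration ratio.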

[18] = Metabolic stability in NADPH-fortified human liver microsomes assessed as parent compound remaining at 10 uM after 30 mins by HPLC/UV/MS analysis; format: ADME, Microsome; conditions: read-out: Stability
Outline: (§1)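 Pooled rat or human liver microsomes 1 mg/mL, 10 μM substrate, 100 mM potassium phosphate pH 7.4, 37 °C, started with NADPH-regenerating system (1.3 mM NADP+, 3.3 mM glucose-6-phosphate, 3.3 mM MgCl2, 0.5 U/mL G6PDH); GSH 5 mM in trapping runs. Sampled 0 and 30 min, acetonitrile quench; abundance as UV peak area (330–340 nm) fraction of all drug-related components by HPLC/UV/MS.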

Liver microsomes [19] = assay: Metabolic stability in NADPH-fortified human liver microsomes assessed as pyrazinone oxidation metabolite formation at 10 uM after 30 mins by HPLC/UV/MS analysis; format: ADME, Microsome; conditions: 0.5 h; outline: as §1
Liver microsomes [20] = assay: Metabolic stability in NADPH-fortified human liver microsomes assessed as GSH adduct formation at 10 uM after 30 mins by HPLC/UV/MS analysis; format: ADME, Microsome; conditions: 0.5 h; outline: as §1
[21] = Metabolic stability in NADPH-fortified rat liver microsomes assessed as parent compound remaining at 10 uM after 30 mins by HPLC/UV/MS analysis; format: ADME, Microsome; conditions: read-out: Stability; outline: as §1
Liver microsomes [22] = assay: Metabolic stability in NADPH-fortified rat liver microsomes assessed as pyrazinone oxidation metabolite formation at 10 uM after 30 mins by HPLC/UV/MS analysis; format: ADME, Microsome; conditions: 0.5 h; outline: as §1
Liver microsomes [23] = assay: Metabolic stability in NADPH-fortified rat liver microsomes assessed as GSH adduct formation at 10 uM after 30 mins by HPLC/UV/MS analysis; format: ADME, Microsome; conditions: 0.5 h; outline: as §1
[24] = Displacement of [125I]sauvagine from CRF2 receptor in porcine choroid plexus homogenate by binding titration assay; format: tissue-based, Sus scrofa
Outline: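 Porcine choroid plexus homogenate; inhibition of [125I]-sauvagine binding measured in a titration format.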

SMILES	IC50 [1]	remaining at 10 min, 3 µM [2]	remaining at 10 min, 3 µM [3]	also measured
COC[C@H](C1CC1)n1cc(Cl)nc(Nc2cc(C)c(OC)nc2C)c1=O	1.5 nM	48%	24%	clearance [4]: 38 mL/min/kg; Vd [5]: 19 L/kg; half-life [6]: 19 h; AUC [7]: 1.3 µM·h; Cmax [8]: 180 nM; bioavailability [9]: 11%; AUC [10]: 3 µM·h; Cmax [11]: 510 nM; bioavailability [12]: 26%; logD [13]: 3.9; solubility [14]: 6 µg/mL (≈ 15.8 µM); solubility [15]: 116 µg/mL (≈ 306 µM); pKa [16]: 3.1; fraction unbound [17]: 0.021
COC[C@@H](C)n1cc(Cl)nc(Nc2cc(C)c(OC)nc2C)c1=O	14 nM	39%	8%	
COC[C@@H](C)n1cc(Cl)nc(Nc2cc(C)c(OC(F)F)nc2C)c1=O	1.6 nM	87%	66%	
C[C@@H](C1CC1)n1cc(Cl)nc(Nc2c(Cl)cc(OC(F)F)cc2Cl)c1=O				remaining at 0.5 h, 10 µM [18]: 85%; Activity (Liver microsomes [19]): 12%; Activity (Liver microsomes [20]): 2%; remaining at 0.5 h, 10 µM [21]: 74%; Activity (Liver microsomes [22]): 20%; Activity (Liver microsomes [23]): 5%
COC[C@@H](C1CC1)n1cc(C#N)nc(Nc2cc(C)c(OC(F)F)nc2C)c1=O	1.4 nM	78%	64%	
CC[C@H](C1CC1)n1cc(Cl)nc(Nc2cc(C)c(OC)nc2C)c1=O	0.28 nM	51%	5%	
COC[C@H](C1CC1)n1cc(C#N)nc(Nc2cc(C)c(OC)nc2C)c1=O	12 nM	60%	51%	
CC[C@H](C)[C@H](NC(=O)[C@@H](NC(=O)[C@H](CC(=O)O)NC(=O)[C@H](CC(C)C)NC(=O)[C@H](CC(C)C)NC(=O)[C@H](CC(C)C)NC(=O)[C@H](CCCN=C(N)N)NC(=O)[C@H](CC(N)=O)NC(=O)[C@H](CC(N)=O)NC(=O)[C@H](C)NC(=O)[C@H](C)NC(=O)[C@H](CCC(N)=O)NC(=O)[C@H](CCC(N)=O)NC(=O)[C@H](CCCCN)NC(=O)[C@H](CCC(=O)O)NC(=O)[C@H](CCCCN)NC(=O)[C@H](CCC(=O)O)NC(=O)[C@H](CCC(N)=O)NC(=O)[C@H](CCCCN)NC(=O)[C@H](CCC(=O)O)NC(=O)[C@@H](NC(=O)[C@H](CCC(=O)O)NC(=O)[C@@H](NC(=O)[C@H](CCSC)NC(=O)[C@H](CCCCN)NC(=O)[C@H](CCCN=C(N)N)NC(=O)[C@H](CC(C)C)NC(=O)[C@H](CC(C)C)NC(=O)[C@H](CCC(=O)O)NC(=O)[C@H](CC(C)C)NC(=O)[C@H](CO)NC(=O)[C@H](CC(C)C)NC(=O)[C@H](CC(=O)O)NC(=O)[C@@H](NC(=O)[C@H](CO)NC(=O)[C@@H](NC(=O)[C@@H]1CCCN1C(=O)[C@@H]1CCCN1C(=O)CNC(=O)[C@@H]1CCC(=O)N1)[C@@H](C)CC)[C@@H](C)CC)[C@@H](C)CC)[C@@H](C)CC)[C@@H](C)O)C(=O)O [SAUVAGINE]				IC50 [24]: 0.58 nM
COc1nc(C)c(Nc2nc(Cl)cn([C@H](C)C3CC3)c2=O)cc1C	1.5 nM	77%	55%	
